# In ChEMBL document CHEMBL1132785, “Optimising inhibitors of trypanothione reductase using solid-phase chemistry” (Bioorg Med Chem Lett, 2000):
# Biological target: Trypanothione reductase (Trypanosoma cruzi, UniProt P28593)
# Experiment: The compound was evaluated for inhibition of trypanothione reductase enzyme
# Outline: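 Substrate oxidised trypanothione at six levels spanning 0.25–5 × Km, with inhibitor at four experimentally chosen concentrations. Each condition run in triplicate. Ki obtained by fitting rates to the noncompetitive inhibition equation v = Vmax[S]/(1+[I]/Ki)/(Km+[S]).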
# Chain of Trypanothione reductase (P28593 whole entry): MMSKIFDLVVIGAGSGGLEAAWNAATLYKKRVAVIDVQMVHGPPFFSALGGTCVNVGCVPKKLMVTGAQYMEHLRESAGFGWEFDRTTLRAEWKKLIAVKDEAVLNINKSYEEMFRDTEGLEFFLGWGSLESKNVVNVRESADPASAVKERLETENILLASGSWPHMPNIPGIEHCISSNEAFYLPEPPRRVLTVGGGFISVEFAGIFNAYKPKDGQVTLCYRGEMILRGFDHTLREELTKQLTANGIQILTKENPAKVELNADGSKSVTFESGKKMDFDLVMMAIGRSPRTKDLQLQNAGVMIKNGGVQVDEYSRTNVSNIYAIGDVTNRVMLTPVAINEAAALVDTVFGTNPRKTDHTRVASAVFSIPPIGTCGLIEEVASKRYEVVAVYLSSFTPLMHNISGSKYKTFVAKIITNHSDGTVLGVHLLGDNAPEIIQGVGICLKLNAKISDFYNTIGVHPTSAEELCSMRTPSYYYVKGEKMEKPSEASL
row,Ki [nM],Structure (SMILES)
1,350,O=C(CCc1c[nH]c2ccccc12)NCCCNCCCCNCCCNC(=O)CCc1c[nH]c2ccccc12
2,76,O=C(Cc1c[nH]c2ccc(Br)cc12)NCCCNCCCCNCCCNC(=O)Cc1c[nH]c2ccc(Br)cc12
3,850,O=C(NCCCCNCCCNC(=O)c1cnc2cc(C(F)(F)F)ccc2c1O)c1cnc2cc(C(F)(F)F)ccc2c1O
4,280,COc1ccc2[nH]cc(CC(=O)NCCCNCCCCNCCCNC(=O)Cc3c[nH]c4ccc(OC)cc34)c2c1
5,750,O=C(NCCCNCCCCNCCCNC(=O)c1cnc2cc(C(F)(F)F)ccc2c1O)c1cnc2cc(C(F)(F)F)ccc2c1O
6,1390,O=C(CCc1ccc(O)c(O)c1)NCCCNCCCCNCCCNC(=O)CCc1ccc(O)c(O)c1 [KUKOAMINE A]
7,1260,O=C(CCCc1c[nH]c2ccccc12)NCCCNCCCCNCCCNC(=O)CCCc1c[nH]c2ccccc12
8,390,O=C(Cc1c[nH]c2ccccc12)NCCCNCCCCNCCCNC(=O)Cc1c[nH]c2ccccc12
